We go through three compounds from ChEMBL document CHEMBL1121448, “Adrenergic receptor agonists. Benzofuranylethanolamines” (1980).

Assay [1] deals with Beta-1 adrenergic receptor (Homo sapiens) (UniProt P08588). As to the kind of experiment: Tested for agonistic effect on heart rate against beta-1 adrenergic receptor in cat. Format: functional, tissue-based. Conditions: Felis catus, target entry is the homologue from another species. The essentials: (§1)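 Reserpinized, bilaterally vagotomized cats, pentobarbital-anesthetized (30 mg/kg ip, then 0.1 (mg/min)/kg infusion), artificially ventilated. Heart rate was recorded by cardiotachograph from carotid pressure. Hind-leg vascular resistance was read as perfusion pressure under constant-flow autoperfusion. Test compound was infused iv into the femoral vein for 10 min at 1.0 mL/min, in five stepwise raised concentrations.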

The species named for assay [2] is Felis catus. The experiment in a line: Intrinsic activity as percentage of heart rate (HR max) in cat was determined. The format is functional. The essentials: as §1
In assay [3] the target is Beta-1 adrenergic receptor (Homo sapiens) (UniProt P08588). The experiment in a line: Tested for antagonistic effect on heart rate against beta-1 adrenergic receptor in cat. Conditions: Felis catus, target entry is the homologue from another species. The format is functional, tissue-based. In outline: as §1
Assay [4] addresses Beta-2 adrenergic receptor (Homo sapiens) (UniProt P07550). The experiment in a line: Tested for agonistic effect on peripheral vascular resistance (PR) against beta 2 adrenergic receptor in cat. Format: functional. As to conditions: Felis catus; target entry is the homologue from another species. The essentials:
as §1

Assay [5] shares this target. The experiment in a line: Tested for agonistic effect on peripheral vascular resistance (PR) against beta-2 adrenergic receptor in cat. The format is functional. Conditions: Felis catus; target entry is the homologue from another species. In outline:
as §1

Sequence of Beta-1 adrenergic receptor (Homo sapiens) (P08588 whole entry, looked up, the tested form may be a part): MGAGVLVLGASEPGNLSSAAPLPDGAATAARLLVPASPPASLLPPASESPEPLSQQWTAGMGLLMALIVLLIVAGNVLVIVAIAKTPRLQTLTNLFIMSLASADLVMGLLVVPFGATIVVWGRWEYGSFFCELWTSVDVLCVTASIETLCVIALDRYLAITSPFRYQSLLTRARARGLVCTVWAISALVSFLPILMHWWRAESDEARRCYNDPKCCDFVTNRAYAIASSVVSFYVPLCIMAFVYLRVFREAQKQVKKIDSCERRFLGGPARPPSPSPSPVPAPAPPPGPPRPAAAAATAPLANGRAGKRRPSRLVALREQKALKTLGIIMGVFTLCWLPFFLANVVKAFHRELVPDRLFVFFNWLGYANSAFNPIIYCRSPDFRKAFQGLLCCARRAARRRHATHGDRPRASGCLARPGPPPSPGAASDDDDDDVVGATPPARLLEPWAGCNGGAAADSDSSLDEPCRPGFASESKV
Sequence of Beta-2 adrenergic receptor (Homo sapiens) (P07550 whole entry, looked up): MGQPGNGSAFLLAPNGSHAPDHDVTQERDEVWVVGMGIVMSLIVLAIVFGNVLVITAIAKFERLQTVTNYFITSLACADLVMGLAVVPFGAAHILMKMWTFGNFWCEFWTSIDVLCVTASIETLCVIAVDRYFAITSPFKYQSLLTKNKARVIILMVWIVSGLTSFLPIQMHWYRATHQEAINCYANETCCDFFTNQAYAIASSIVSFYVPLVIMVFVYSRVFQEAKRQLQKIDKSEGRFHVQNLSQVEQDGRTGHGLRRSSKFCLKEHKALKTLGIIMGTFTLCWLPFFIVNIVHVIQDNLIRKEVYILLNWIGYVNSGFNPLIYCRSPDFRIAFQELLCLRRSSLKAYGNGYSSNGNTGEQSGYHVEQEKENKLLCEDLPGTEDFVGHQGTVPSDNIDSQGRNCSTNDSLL

The compound `CC(C)NC[C@H](O)COc1ccc(O)cc1` [PRENALTEROL] displayed a KA in assay [1] of 0.025 µM/kg. The compound further had an HR in assay [2] of 80%.

As for `CC(C)NCC(O)c1cc2ccc(O)cc2o1` (stereo not given), the KA in assay [1] was 1.65 µM/kg. Moreover, the KB in assay [3] turned out to be 4.8 µM/kg; in assay [4], 4.73 µM/kg. This compound also had an HR in assay [2] of 27%.

As to `CC(C)NCC(O)c1cc2cc(O)ccc2o1` (stereo not given), the KA in assay [1] is 0.21 µM/kg. Further, the KB in assay [3] was found to be 0.34 µM/kg; in assay [5], 1.12 µM/kg. Besides, the HR in assay [2] is 80%.
